The results in this text go back to ChEMBL document CHEMBL4396947, “Synthesis and characterization of novel isoform-selective IP6K1 inhibitors” (Bioorg Med Chem Lett, 2019).

The Ki is the dissociation constant of the complex between target and ligand, obtained from inhibition or displacement. Usually IC50 stands for the midpoint of a concentration-inhibition curve.

Series [1] is filed under the species Homo sapiens. Briefly: Inhibition of recombinant human PRAK 5 R291E mutant assessed as residual activity at 10 uM using KKLRRTLSVA as substrate incubated for 40 mins in presence of [gamma-33P]ATP at Km concentration by radiometric assay relative to control.
Series [2] has as its target Ribosomal protein S6 kinase alpha-4 (Homo sapiens) (UniProt O75676). Briefly: Inhibition of full length recombinant human MSK2 assessed as residual activity at 10 uM using GRPRTSSFAEGKK as substrate incubated for 40 mins in presence of [gamma-33P]ATP at Km concentration by radiometric assay relative to control.
In series [3] the target is Serine/threonine-protein kinase Chk1 (Homo sapiens) (UniProt O14757). Briefly: Inhibition of human full length recombinant CHK1 assessed as residual activity at 10 uM using KKKVSRSGLYRSP as substrate incubated for 40 mins in presence of [gamma-33P]ATP at Km concentration by radiometric assay relative to control.
Sequence of Serine/threonine-protein kinase Chk1 (Homo sapiens) (O14757 whole entry): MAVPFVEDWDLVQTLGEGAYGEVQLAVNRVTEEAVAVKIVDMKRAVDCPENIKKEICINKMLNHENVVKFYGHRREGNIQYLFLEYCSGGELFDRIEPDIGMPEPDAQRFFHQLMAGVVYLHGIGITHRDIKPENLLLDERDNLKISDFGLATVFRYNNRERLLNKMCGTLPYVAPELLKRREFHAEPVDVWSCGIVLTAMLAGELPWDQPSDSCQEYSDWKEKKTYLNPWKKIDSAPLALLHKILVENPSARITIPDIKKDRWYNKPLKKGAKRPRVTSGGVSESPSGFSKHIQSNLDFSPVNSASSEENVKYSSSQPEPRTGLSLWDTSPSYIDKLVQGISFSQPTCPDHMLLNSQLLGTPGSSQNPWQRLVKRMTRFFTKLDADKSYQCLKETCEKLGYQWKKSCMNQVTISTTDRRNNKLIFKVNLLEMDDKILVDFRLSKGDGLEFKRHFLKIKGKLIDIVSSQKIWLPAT
The target in series [4] is Serine/threonine-protein kinase mTOR (Homo sapiens) (UniProt P42345). Briefly: Inhibition of full length recombinant human mTOR assessed as residual activity at 10 uM incubated for 40 mins in presence of [gamma-33P]ATP at Km concentration by radiometric assay relative to control.
Series [5] deals with Serine/threonine-protein kinase 4 (Homo sapiens) (UniProt Q13043). Briefly: Inhibition of full length recombinant human MST1 assessed as residual activity at 10 uM using KKSRGDYMTMQIG as substrate incubated for 40 mins in presence of [gamma-33P]ATP at Km concentration by radiometric assay relative to control.
The target in series [6] is Mitogen-activated protein kinase kinase kinase 9 (Homo sapiens) (UniProt P80192). Briefly: Inhibition of recombinant human MLK1 (134 to 414 residues) assessed as residual activity at 10 uM using casein as substrate incubated for 40 mins in presence of [gamma-33P]ATP at Km concentration by radiometric assay relative to control.
Sequence of Mitogen-activated protein kinase kinase kinase 9 (Homo sapiens) (P80192 whole entry, looked up, the tested form may be a part): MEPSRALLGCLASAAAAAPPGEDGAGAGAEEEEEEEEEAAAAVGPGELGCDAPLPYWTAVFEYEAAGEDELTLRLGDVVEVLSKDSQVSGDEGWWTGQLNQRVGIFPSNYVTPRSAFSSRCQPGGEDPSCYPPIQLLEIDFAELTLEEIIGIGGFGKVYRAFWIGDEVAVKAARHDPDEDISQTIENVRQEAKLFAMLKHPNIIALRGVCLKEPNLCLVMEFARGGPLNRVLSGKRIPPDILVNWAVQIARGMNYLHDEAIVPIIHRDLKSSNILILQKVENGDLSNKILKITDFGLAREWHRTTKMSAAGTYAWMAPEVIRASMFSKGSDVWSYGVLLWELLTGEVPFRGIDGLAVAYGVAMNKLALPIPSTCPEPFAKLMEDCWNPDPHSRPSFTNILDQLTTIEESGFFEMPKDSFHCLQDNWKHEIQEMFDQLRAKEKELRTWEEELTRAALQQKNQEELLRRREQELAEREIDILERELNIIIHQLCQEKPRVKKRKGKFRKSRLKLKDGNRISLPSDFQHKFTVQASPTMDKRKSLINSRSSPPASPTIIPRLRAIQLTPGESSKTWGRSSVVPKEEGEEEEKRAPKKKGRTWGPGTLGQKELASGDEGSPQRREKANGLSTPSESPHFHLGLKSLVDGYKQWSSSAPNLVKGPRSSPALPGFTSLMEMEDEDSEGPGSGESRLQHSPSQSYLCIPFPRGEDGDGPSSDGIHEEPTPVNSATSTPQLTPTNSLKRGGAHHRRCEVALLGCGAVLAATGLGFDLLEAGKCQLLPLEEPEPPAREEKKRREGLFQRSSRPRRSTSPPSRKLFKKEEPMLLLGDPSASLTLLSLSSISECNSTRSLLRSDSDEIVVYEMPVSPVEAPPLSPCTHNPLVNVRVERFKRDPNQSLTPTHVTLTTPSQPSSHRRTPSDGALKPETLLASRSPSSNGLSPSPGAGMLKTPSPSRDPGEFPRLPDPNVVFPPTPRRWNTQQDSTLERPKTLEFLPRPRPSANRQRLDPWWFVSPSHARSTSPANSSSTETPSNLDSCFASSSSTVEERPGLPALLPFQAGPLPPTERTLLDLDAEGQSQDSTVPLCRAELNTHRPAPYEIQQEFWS
A short description of series [7]: Half life in human microsomes at 1 uM in presence of NADPH. Type of series: ADME, Microsome.
For series [8], the target named is Cyclin-dependent kinase 1/cyclin B1 (Homo sapiens) (UniProt P06493+P14635). In words: Inhibition of human full length recombinant CDK1/cyclinB assessed as residual activity at 10 uM using Histone H1 as substrate incubated for 40 mins in presence of [gamma-33P]ATP at Km concentration by radiometric assay relative to control. Type of series: protein-complex assay.

Series [9] is filed under the species Homo sapiens. Briefly: Inhibition of recombinant full-length human AURKA I31F mutant assessed as residual activity at 10 uM using LRRASLG as substrate incubated for 40 mins in presence of [gamma-33P]ATP at Km concentration by radiometric assay relative to control.
The target in series [10] is cAMP-dependent protein kinase catalytic subunit alpha (Homo sapiens) (UniProt P17612). Briefly: Inhibition of recombinant full length human PRKACA assessed as residual activity at 10 uM using LRRASLG as substrate incubated for 40 mins in presence of [gamma-33P]ATP at Km concentration by radiometric assay relative to control.
The target of series [11] is Ephrin type-A receptor 5 (Homo sapiens) (UniProt P54756). Briefly: Inhibition of recombinant human EPHA5 (655 to 956 residues) assessed as residual activity at 10 uM using poly (Glu,Tyr) 4:1 as substrate incubated for 40 mins in presence of [gamma-33P]ATP at Km concentration by radiometric assay relative to control.
Sequence of Ephrin type-A receptor 5 (Homo sapiens) (P54756 whole entry, the tested form may be a part, canonical isoform): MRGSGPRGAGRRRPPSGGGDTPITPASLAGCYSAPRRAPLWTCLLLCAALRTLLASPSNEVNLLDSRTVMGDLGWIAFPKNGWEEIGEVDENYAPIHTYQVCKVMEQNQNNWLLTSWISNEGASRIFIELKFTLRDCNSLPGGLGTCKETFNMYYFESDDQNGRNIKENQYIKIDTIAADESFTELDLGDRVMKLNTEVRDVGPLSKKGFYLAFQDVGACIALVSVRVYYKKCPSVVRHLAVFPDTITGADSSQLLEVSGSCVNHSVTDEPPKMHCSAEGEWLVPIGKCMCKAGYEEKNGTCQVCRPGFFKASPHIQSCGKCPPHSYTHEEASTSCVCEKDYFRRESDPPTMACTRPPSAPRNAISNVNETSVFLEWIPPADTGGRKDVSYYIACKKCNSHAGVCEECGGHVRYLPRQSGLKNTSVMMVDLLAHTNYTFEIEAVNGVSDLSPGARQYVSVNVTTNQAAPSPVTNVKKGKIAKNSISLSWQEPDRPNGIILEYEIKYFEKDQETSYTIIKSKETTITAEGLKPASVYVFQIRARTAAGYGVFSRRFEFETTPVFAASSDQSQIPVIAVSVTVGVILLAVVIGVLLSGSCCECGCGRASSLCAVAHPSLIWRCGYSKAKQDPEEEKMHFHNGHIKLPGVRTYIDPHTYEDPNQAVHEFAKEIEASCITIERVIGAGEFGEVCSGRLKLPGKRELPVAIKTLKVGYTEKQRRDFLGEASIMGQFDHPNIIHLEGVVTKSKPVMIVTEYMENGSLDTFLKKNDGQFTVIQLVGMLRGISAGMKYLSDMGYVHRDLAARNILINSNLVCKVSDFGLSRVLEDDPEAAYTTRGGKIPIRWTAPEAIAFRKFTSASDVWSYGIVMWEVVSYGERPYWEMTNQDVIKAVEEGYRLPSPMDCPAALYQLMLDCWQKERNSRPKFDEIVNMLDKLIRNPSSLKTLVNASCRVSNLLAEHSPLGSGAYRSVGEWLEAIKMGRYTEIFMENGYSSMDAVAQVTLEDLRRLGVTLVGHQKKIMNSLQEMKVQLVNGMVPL
Series [12] deals with Inositol hexakisphosphate kinase 2 (Homo sapiens, UniProt Q9UHH9). In words: Inhibition of IP6K2 (unknown origin) in presence of ATP at Km concentration by Cheng-Prusoff equation analysis. In a few lines: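 Purified IP6K isoforms run in the ADP-Glo Max kinase assay with 1 mM ATP. Measured IC50 values converted to Ki with the Cheng-Prusoff equation.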
Series [13] relates to Ribosomal protein S6 kinase beta-1 (Homo sapiens), P23443 [T412E]. Briefly: Inhibition of recombinant human p70S6K T412E mutant (1 to 421 residues) assessed as residual activity at 10 uM incubated for 40 mins in presence of [gamma-33P]ATP at Km concentration by radiometric assay relative to control.
Series [14] has as its target Rho-associated protein kinase 1 (Homo sapiens) (UniProt Q13464). In words: Inhibition of recombinant human ROCK1 (17 to 535 residues) assessed as residual activity at 10 uM using KEAKEKRQEQIAKR as substrate incubated for 40 mins in presence of [gamma-33P]ATP at Km concentration by radiometric assay relative to control.
Series [15] deals with Inositol hexakisphosphate kinase 3 (Homo sapiens, UniProt Q96PC2). In words: Inhibition of IP6K3 (unknown origin) incubated for 120 mins using IP6 as substrate in presence of ATP by ADP-Glo reagent based luminescence assay. In a few lines: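 Luminescent ADP-Glo Max format adapted for IP6K, with purified enzyme and ATP at 1 mM, which is consumed as the kinase reaction proceeds. IC50 taken from the resulting inhibition data.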
Sequence of Inositol hexakisphosphate kinase 3 (Q96PC2 whole entry): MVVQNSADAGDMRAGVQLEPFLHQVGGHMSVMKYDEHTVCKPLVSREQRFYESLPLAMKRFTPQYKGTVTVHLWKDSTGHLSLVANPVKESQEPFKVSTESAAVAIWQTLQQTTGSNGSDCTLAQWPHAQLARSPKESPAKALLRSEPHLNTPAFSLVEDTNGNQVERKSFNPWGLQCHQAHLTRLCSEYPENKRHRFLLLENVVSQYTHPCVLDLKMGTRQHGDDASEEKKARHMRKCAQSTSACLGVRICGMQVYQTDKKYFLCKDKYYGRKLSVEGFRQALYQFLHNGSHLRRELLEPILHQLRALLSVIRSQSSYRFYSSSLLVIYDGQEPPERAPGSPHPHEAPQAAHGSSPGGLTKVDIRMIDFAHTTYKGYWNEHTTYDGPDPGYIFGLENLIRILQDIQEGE
Background: ADP-Glo turns the ADP formed in a reaction into a luminescent signal.

Series [16] has as its target cGMP-dependent protein kinase 1 (Homo sapiens) (UniProt Q13976). In words: Inhibition of recombinant full length human PKG1alpha assessed as residual activity at 10 uM using RRRLSFAEPG as substrate incubated for 40 mins in presence of [gamma-33P]ATP at Km concentration by radiometric assay relative to control.
For series [17], the species on record is Homo sapiens. Briefly: Inhibition of recombinant full length human PI3K p120gamma R459Q mutant assessed as residual activity at 10 uM using phosphatidylinositol-4,5 bisphosphate as substrate incubated for 40 mins in presence of [gamma-33P]ATP at Km concentration by radiometric assay relative to control.
A short description of series [18]: Half life in rat microsomes at 1 uM in presence of NADPH. Type of series: ADME, Microsome.
The target in series [19] is ALK tyrosine kinase receptor (Homo sapiens) (UniProt Q9UM73). Briefly: Inhibition of human recombinant ALK (1058 to end residues) assessed as residual activity at 10 uM using KKKSPGEYVNIEF as substrate incubated for 40 mins in presence of [gamma-33P]ATP at Km concentration by radiometric assay relative to control.
The species entered for series [20] is Homo sapiens. Briefly: Selectivity ratio of Ki for IP6K3 (unknown origin) to Ki for IP6K1 (unknown origin). The gist of the method: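 Purified IP6K1, IP6K2 and IP6K3 were each tested in an ADP-Glo Max luminescence assay optimized for IP6K, with 1 mM ATP consumed as the kinase reaction proceeds. IC50 values from each isoform were converted to Ki with the Cheng-Prusoff equation, and the Ki ratio versus IP6K1 was taken.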

In series [21] the target is Vascular endothelial growth factor receptor 2 (Homo sapiens) (UniProt P35968). Briefly: Inhibition of human recombinant KDR (790 to end residues) assessed as residual activity at 10 uM using myelin basic protein as substrate incubated for 40 mins in presence of [gamma-33P]ATP at Km concentration by radiometric assay relative to control.
In series [22] the target is Tyrosine-protein kinase Lyn (Homo sapiens) (UniProt P07948). In words: Inhibition of full length recombinant human LYN assessed as residual activity at 10 uM using poly (Glu,Tyr) 4:1 as substrate incubated for 40 mins in presence of [gamma-33P]ATP at Km concentration by radiometric assay relative to control.
Sequence of Tyrosine-protein kinase Lyn (Homo sapiens) (P07948 2-512 limits assumed): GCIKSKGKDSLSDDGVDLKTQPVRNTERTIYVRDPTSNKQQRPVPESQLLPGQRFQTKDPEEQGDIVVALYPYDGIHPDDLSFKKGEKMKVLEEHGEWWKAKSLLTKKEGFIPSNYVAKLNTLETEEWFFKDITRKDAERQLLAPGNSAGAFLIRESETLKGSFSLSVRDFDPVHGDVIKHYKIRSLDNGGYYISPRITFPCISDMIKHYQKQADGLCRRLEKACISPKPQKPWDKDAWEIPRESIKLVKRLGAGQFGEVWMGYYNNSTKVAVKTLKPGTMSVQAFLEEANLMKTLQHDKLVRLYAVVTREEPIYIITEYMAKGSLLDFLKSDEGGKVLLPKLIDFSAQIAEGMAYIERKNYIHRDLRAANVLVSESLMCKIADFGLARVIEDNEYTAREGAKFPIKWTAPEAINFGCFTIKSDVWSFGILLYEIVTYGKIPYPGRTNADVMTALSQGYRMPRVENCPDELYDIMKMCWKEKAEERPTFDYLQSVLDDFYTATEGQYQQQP

Sequence of cGMP-dependent protein kinase 1 (Homo sapiens) (Q13976 whole entry): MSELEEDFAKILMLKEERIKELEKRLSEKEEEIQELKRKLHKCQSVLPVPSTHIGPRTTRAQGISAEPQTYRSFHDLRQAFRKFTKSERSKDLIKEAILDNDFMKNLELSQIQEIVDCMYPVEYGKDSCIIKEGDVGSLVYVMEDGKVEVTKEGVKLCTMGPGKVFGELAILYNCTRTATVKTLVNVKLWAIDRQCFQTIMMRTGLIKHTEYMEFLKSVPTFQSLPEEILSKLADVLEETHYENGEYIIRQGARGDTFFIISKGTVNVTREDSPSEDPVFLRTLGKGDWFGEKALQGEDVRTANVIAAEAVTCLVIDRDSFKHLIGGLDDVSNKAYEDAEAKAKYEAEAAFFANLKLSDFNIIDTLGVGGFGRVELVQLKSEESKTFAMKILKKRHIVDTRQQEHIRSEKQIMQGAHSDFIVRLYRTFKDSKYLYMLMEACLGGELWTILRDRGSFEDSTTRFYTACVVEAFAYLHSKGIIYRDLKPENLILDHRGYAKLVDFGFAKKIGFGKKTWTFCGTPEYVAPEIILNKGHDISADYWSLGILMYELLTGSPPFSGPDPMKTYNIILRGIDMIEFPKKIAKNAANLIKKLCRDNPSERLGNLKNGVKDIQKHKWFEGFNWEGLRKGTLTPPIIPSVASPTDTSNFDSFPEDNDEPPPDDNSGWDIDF
Sequence of Ribosomal protein S6 kinase alpha-4 (Homo sapiens) (O75676 whole entry, looked up): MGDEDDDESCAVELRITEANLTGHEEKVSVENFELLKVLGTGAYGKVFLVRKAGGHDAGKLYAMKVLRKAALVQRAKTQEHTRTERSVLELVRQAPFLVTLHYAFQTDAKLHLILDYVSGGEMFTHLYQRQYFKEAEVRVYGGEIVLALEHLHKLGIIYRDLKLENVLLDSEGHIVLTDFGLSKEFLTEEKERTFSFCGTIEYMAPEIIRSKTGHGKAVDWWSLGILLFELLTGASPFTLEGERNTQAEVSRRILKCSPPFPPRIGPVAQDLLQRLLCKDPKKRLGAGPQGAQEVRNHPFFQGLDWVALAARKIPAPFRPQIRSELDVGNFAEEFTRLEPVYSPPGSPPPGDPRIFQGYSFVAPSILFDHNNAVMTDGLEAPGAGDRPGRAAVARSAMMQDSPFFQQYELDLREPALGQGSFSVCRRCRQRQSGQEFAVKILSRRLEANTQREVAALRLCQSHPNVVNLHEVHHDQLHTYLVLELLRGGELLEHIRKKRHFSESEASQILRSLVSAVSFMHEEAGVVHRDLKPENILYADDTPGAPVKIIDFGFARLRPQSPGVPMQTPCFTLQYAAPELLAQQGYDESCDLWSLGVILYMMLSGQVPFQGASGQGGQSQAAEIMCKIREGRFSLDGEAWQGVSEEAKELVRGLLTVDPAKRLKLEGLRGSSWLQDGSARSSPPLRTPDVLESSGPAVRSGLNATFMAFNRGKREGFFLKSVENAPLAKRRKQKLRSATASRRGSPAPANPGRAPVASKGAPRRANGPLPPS

As for `COc1ccc2c(CCNc3nc(NCc4ccc(=O)[nH]c4)c4nc[nH]c4n3)c[nH]c2c1`, the Activity in series [1] amounted to 87%; in [2] it was 96%; in series [3], 91%; in series [4], 85%; in series [5], 82%; in series [6] it was 24%. The Activity worked out at 83% in [8]; 46% in series [9]; 77% in [10]; 114% in [11]; 94% in series [13]; 91% in [14]. Further, the Activity stood at 97% in series [16]; 94% in series [17]; 88% in series [19]; 60% in series [21]; 86% in [22]. In addition, the t1/2 in series [7] is given as 42 min; in series [18], 38 min. In addition, the Ki in [12] was found to be 4.88 µM. Further, in series [15], the IC50 turned out to be 15 µM. Besides, the Ratio Ki in series [20] worked out at 48.1.
